What was measured:
[1] = folding enthalpy; higher = less favourable; fluorescence melt of hairpins on a sequencing array, two-state fit; conditions: sodium 0.088 M
Method in brief: (§1)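 Hairpins were imaged by Cy3 fluorescence on a sequenced MiSeq flow cell with annealed Cy3 and quencher oligos, in 50 mM Na-HEPES pH 8.0, 25 mM NaCl, in 2.5 °C steps up to 60 °C. Bootstrapped two-state fits of normalised signals gave melting temperature and folding enthalpy. Four replicates were combined by inverse variance, and fitted temperatures were raised by 9.35 °C to match UV melts.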

[2] = melting temperature; fluorescence melt of hairpins on a sequencing array, two-state fit, raised by 9.35 °C to match UV melts; conditions: sodium 0.088 M
Method in brief: as §1

| Sequence | folding enthalpy [1] [kcal/mol] | Tm [2] [°C] |
| --- | --- | --- |
| GACCCTGGAAACGGGGTC (((((.(....).))))) | -40.3 | 57.6 |
| GACCGAGCGAAAGCTGTC (((..(((....)))))) | -15.3 | 36.8 |
| GACCGAGGAAACTCGATC ((.((((....)))).)) | -21.1 | 40.7 |
| GACCGAGGAAACTCGGCC (.(((((....))))).) | -15.1 | 46.6 |
| GACCGCCGAAAGGCTGTC (((.(((....))).))) | -20.6 | 55.5 |
| GACCGCGAAAGCGAAGTC ((((((....)))..))) | -16.9 | 47.4 |
| GACCGCGAAAGCGCAGTC ((((((....)))..))) | -16.3 | 38 |
| GACCGCGGAAACACGGTC (((((.(....).))))) | -52 | 55.5 |
| GACCGCGGAAACGTGGTC ((((.((....)).)))) | -44.8 | 62.8 |
| GACCGGCGAAAGCCCGTC (((.(((....))).))) | -16.9 | 50.8 |
| GACCGGCGAAAGCCGTC (((.(((....)))))) | -8.28 | 49.1 |
| GACCGGGCGAAAGCCGTC (((..(((....)))))) | -10.3 | 40.4 |
| GACCGGGGAAACCCAGTC (((.(((....))).))) | -23.6 | 42.8 |
| GACCGGGGAAACCCGATC ((.((((....)))).)) | -19.9 | 44 |
| GACCGGGGAAACCTGGTC ((((.((....)).)))) | -39.3 | 55.4 |
| GACCGTGGAAACACGATC ((.((((....)))).)) | -19.1 | 43.1 |
| GACCGTGGAAACGCGGTC (((((.(....).))))) | -40 | 58.6 |
| GACCTAGCGAAAGCTGTC (((..(((....)))))) | -11.6 | 33 |
| GACCTCCGAAAGGACGTC (((.(((....))).))) | -27.3 | 42 |
| GACCTCGCGAAAGCGGTC (((..(((....)))))) | -12.3 | 42.3 |
| GACCTGGAAACAGGTC ((((((....)))))) | -40.6 | 61.4 |
| GACCTGGGAAACCAGACC (..((((....))))..) | -10.3 | 24.6 |
| GACCTGGGAAACCAGGCC (.(((((....))))).) | -12.7 | 46.4 |

| Sequence | folding enthalpy [1] [kcal/mol] | Tm [2] [°C] |
| --- | --- | --- |
| GACCTTGGAAACAAGGCC (.(((((....))))).) | -17.2 | 45.2 |
| GACGAACCGAAAGGTGTC (((..(((....)))))) | -16.4 | 43.1 |
| GACGACGAAAGTCATGTC ((((((....)))..))) | -15.2 | 40.3 |
| GACGACGAAAGTCCAGTC ((((((....)))..))) | -21.5 | 36.2 |
| GACGACGAAAGTCCCGTC ((((((....)))..))) | -16.6 | 34.3 |
| GACGACGAAAGTCGCGTC ((((((....)))..))) | -10.6 | 49.9 |
| GACGACGAAAGTCTCGTC ((((((....)))..))) | -17.1 | 46.9 |
| GACGACGAAAGTCTGGTC ((((((....)))..))) | -21.8 | 41.2 |
| GACGACGGAAACGTTGTC (((.(((....))).))) | -43.1 | 55 |
| GACGAGGGAAACCTCATC ((.((((....)))).)) | -20.3 | 31.2 |
| GACGATGAAAATCGTC ((((((....)))))) | -31.1 | 61.1 |
| GACGATGGAAACACCATC ((.(.((....)).).)) | -17 | 28.4 |
| GACGATGGAAACATCATC ((.((((....)))).)) | -18.4 | 33.4 |
| GACGCACCGAAAGGTGTC (((..(((....)))))) | -8.75 | 32.1 |
| GACGCAGCGAAAGCTGTC (((..(((....)))))) | -7.32 | 33.5 |
| GACGCCGAAAGGCGCGTC ((((((....)))..))) | -9.77 | 49.6 |
| GACGCCGAAAGGCGTGTC ((((((....)))..))) | -8.76 | 66.9 |
| GACGCCGAAAGGCTGGTC ((((((....)))..))) | -16.1 | 48 |
| GACGCGACGAAAGTCGTC (((..(((....)))))) | -8.11 | 35.5 |
| GACGCTGGAAACAACGTC ((((.((....)).)))) | -39.4 | 45.5 |
| GACGCTGGAAACAGTGTC (((.(((....))).))) | -42 | 53.5 |
| GACGGACGAAAGTCAGTC (((.(((....))).))) | -37.5 | 59.5 |
| GACGGAGGAAACCCCGTC (((((.(....).))))) | -37.5 | 51.3 |

| Sequence | folding enthalpy [1] [kcal/mol] | Tm [2] [°C] |
| --- | --- | --- |
| GACGGAGGAAACTCCATC ((.((((....)))).)) | -16.8 | 33.6 |
| GACGGAGGAAACTCTGTC (((.(((....))).))) | -39.4 | 48 |
| GACGGCGAAAGCCGTGTC ((((((....)))..))) | -9.28 | 63.9 |
| GACGGGGGAAACCCCATC ((.((((....)))).)) | -14.7 | 37 |
| GACGGTACGAAAGTAGTC (((..(((....)))))) | -16 | 34.5 |
| GACGGTGGAAACACCACC (..((((....))))..) | -11.1 | 35.2 |
| GACGGTGGAAACACCGCC (.(((((....))))).) | -12.7 | 50.4 |
| GACGGTGGAAACGCTGTC (((.(.(....).).))) | -22.2 | 40.9 |
| GACGTACCGAAAGGTGTC (((..(((....)))))) | -22.4 | 41.9 |
| GACGTACGAAAGTAGTC (((.(((....)))))) | -34 | 52.8 |
| GACGTAGCGAAAGCTGTC (((..(((....)))))) | -17.7 | 47.1 |
| GACGTCGGAAACGGTGTC (((..((....))..))) | -25.7 | 43 |
| GACGTGACGAAAGTCGTC (((..(((....)))))) | -14.2 | 49.4 |
| GACGTGGGAAACCGTGTC (((..((....))..))) | -16.8 | 36.6 |
| GACGTTGCGAAAGCAGTC (((..(((....)))))) | -16.5 | 49.9 |
| GACTAACCGAAAGGTGTC (((..(((....)))))) | -18.3 | 41.4 |
| GACTAACGAAAGTTGTC (((.(((....)))))) | -24.1 | 42.4 |
| GACTACGAAAGTACTGTC ((((((....)))..))) | -18.5 | 29.9 |
| GACTACGAAAGTATGTC ((((((....))).))) | -26.2 | 44.7 |
| GACTACGGAAACGTGGTC (((.(((....))).))) | -42.8 | 52 |
| GACTAGCCGAAAGGCGTC (((..(((....)))))) | -9.39 | 40.5 |
| GACTAGCGAAAGCTGGTC (((.(((....))).))) | -34.1 | 61 |
| GACTATCCGAAAGGAGTC (((..(((....)))))) | -17 | 34.1 |

| Sequence | folding enthalpy [1] [kcal/mol] | Tm [2] [°C] |
| --- | --- | --- |
| GACTATGGAAACGTAGTC (((((.(....).))))) | -32.4 | 42 |
| GACTCACGAAAGTGGTC (((.(((....)))))) | -20 | 46.6 |
| GACTCCCGAAAGGGTGTC (((.(((....))).))) | -33.1 | 58.3 |
| GACTCCGAAAGGAGAGTC ((((((....)))..))) | -12.9 | 43 |
| GACTCCGGAAACAGAGTC (((((.(....).))))) | -36.5 | 40.1 |
| GACTCGCGAAAGCGTGTC (((.(((....))).))) | -27.1 | 63.3 |
| GACTCGGCGAAAGCCGTC (((..(((....)))))) | -4.78 | 36.2 |
| GACTCGGGAAACCAAGTC ((((.((....)).)))) | -25 | 37.6 |
| GACTCGGGAAACCGAACC (..((((....))))..) | -9.35 | 22.6 |
| GACTCGGGAAACCGGGTC (((.(((....))).))) | -40.6 | 55.1 |
| GACTCTGGAAACGGAGTC (((((.(....).))))) | -46.5 | 50.3 |
| GACTGACGAAAGTCTGTC (((.(((....))).))) | -36.7 | 54.9 |
| GACTGAGGAAACCCAGTC (((((.(....).))))) | -33.7 | 44.8 |
| GACTGAGGAAACTCAGCC (.(((((....))))).) | -16.9 | 43.4 |
| GACTGCACGAAAGTGGTC (((..(((....)))))) | -13.9 | 35.3 |
| GACTGCCGAAAGGCTGTC (((.(((....))).))) | -30.9 | 63.2 |
| GACTGCGAAAGCACCGTC ((((((....)))..))) | -10.7 | 37.6 |
| GACTGCGAAAGCACGGTC ((((((....)))..))) | -12.4 | 42.4 |
| GACTGCGAAAGCAGGGTC ((((((....)))..))) | -12.4 | 62.2 |
| GACTGCGAAAGCAGGTC ((((((....))).))) | -13.1 | 58.1 |
| GACTGCGAAAGCAGTGTC ((((((....)))..))) | -10.2 | 58.6 |
| GACTGCGGAAACACAGTC (((((.(....).))))) | -26.8 | 47.4 |
